Most compounds without a hit are left out; they make up all but 2% or so of the library.
SIAE inh: human SIAE inhibitors, primary screen, biochemical, fluorescence polarization, FP-Rh probe, 1536-well HTS; Sialate O-acetylesterase (Homo sapiens), Q9HAT2; SIAE FP-Rh probe binding; inhibition, % at 9.66 µM; hit rate 0.69% among 370,000;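 active = inhibition above a cutoff: mean of compounds within the control limits plus 3 SD of those, cut at about 17% in these data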
HTRA1 inhibitor: HTRA1 serine protease inhibitors, primary screen, biochemical, fluorescence polarization, HTS; Q92743; hit rate 0.5% among 340,000; inhibition, % at 5.96 µM; recombinant HTRA1, FP-rhodamine activity-based probe; AID 504803, 2011; in the data active = inhibition above about 36%
Target sequence (Q92743 whole entry, looked up): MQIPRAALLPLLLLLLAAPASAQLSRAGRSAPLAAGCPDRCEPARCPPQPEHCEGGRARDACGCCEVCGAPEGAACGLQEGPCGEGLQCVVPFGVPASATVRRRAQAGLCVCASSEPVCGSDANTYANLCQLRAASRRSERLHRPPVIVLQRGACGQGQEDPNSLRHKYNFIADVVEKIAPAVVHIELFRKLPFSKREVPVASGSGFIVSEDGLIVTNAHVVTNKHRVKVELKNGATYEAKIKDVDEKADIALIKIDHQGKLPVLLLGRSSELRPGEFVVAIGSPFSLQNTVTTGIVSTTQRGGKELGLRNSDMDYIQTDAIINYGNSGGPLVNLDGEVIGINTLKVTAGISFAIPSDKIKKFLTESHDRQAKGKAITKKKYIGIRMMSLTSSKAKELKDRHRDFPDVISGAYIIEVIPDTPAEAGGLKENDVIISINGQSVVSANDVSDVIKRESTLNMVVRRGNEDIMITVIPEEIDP
mABHD4 FP: ABHD4 inhibitors, primary screen, biochemical, fluorescence polarization, mouse | purified mABHD4, FP-Rh probe fluorescence polarization | inhibition, % at 8.92 µM | hit rate 0.54% among 370,000;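 active = inhibition exceeding the mean over every tested compound plus 3 SD, cut at about 30% in these data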
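system = mouse ABHD4 enzyme, wild type | medium = HEPES pH 7.0, NaCl, Pluronic buffer | also added = FP-Rh probe | incubation = Enzyme–compound pre-incubation 45 min, then probe 60 min, both 25 °C | technique = fluorescence polarization, excitation 525 nm, emission 598 nm, BODIPY TMR filters | controls = S159A mutant high control, sample median low control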
TDP2 inh: human TDP2 enzyme inhibitors, primary screen, biochemical, epi absorbance, recombinant enzyme; Tyrosyl-DNA phosphodiesterase 2 (Homo sapiens), O95551; T5PNP hydrolysis, p-nitrophenol absorbance 415 nm; inhibition, % at 12.8 µM; hit rate 0.34% among 370,000;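 active = inhibition above the mean of all tested compounds plus 3 SD, set per campaign, cut at about 25% in these data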
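System – recombinant human TDP2 · Quantity – TDP2 enzyme at 120 nM final · Doses – single concentration, 12.8 µM nominal, with 1% DMSO · Incubation – 2 h at 37 °C · Measured by – epi absorbance of p-nitrophenol freed from T5PNP by hydrolysis · Read-out – % inhibition relative to enzyme-containing and enzyme-free wells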
TCR-CD3 inh: inhibitors of human TCR-CD3 interaction, primary screen, biochemical, fluorescence, TAMRA-labeled TCR probe; T-cell receptor (TCR); inhibition, % at 9.4 µM; hit rate 0.37% among 360,000; in the data active = inhibition above about 19%;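 note: recombinant mutant TCR 2C K166C tagged with TAMRA read by polarization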
PAD4 FP inh: human PAD4 inhibitors, primary screen, biochemical, fluorescence polarization, 1536-well format. Protein-arginine deiminase type-4 (Homo sapiens), Q9UM07. recombinant PAD4, RCA probe fluorescence polarization. inhibition, % at 6.36 µM. hit rate 0.41% among 330,000;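 active = percent inhibition above a cutoff equal to the mean of all tested compounds plus 3 SD, cut at about 15% in these data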
Large screens that a line does not name were inactive.

ON=C1CCC2CCCCC2C1 (centres undefined)	none (no result: PAD4 FP inh)
CCCCC1=CC2=CC(=O)C(C)(OC(=O)c3cnc4ccccc4n3)C(=O)C2=CO1 (centres undefined)	PAD4 FP inh 31 (no result: SIAE inh, HTRA1 inhibitor, mABHD4 FP, TDP2 inh, TCR-CD3 inh)
CC(C)(C)NC(=S)Nc1ccc(Br)cc1	none
Cn1c(N)c(C(=O)COC(=O)COc2cc(Cl)c(Cl)cc2Cl)c(=O)n(C)c1=O	none
CN1CCN(C(=O)c2cc3sccc3n2CC(=O)c2ccccc2)CC1	none
Cc1ccccc1C(=O)Nc1ccc(-c2nc3ccc(C(=O)c4ccccc4)cc3[nH]2)cc1	TCR-CD3 inh 67
COc1ccc2[nH]c(C(=O)N/N=C/c3ccc(O)cc3O)cc2c1	SIAE inh 25 (no result: PAD4 FP inh)
Cc1ccc(C(=O)N/C(=C\c2cn(C)c3ccccc23)C(=O)OCCN(C)C)cc1	none
Nc1ccc2cccc(O)c2c1	mABHD4 FP 48 (no result: PAD4 FP inh)
COC(=O)[C@@]1(Cc2ccc(F)cc2)[C@H]2c3cc(C(=O)N4CCCC4)n(Cc4ccc(C(F)(F)F)nc4)c3C[C@H]2CN1C(=O)c1ccccc1	SIAE inh 17 (no result: HTRA1 inhibitor)
CN(C(=O)CNc1ccccc1Cl)C1CCS(=O)(=O)C1 (centres undefined)	none
O=C(Oc1cccc(NC2=NS(=O)(=O)c3ccccc32)c1)c1cccnc1	none
CC(=O)c1ccc(-c2ccc(C(=O)NCC(c3ccco3)N(C)C)o2)cc1 (centres undefined)	none
COc1cc(NC(=O)CCCNC(=O)Cn2cnc3sc(C)c(C)c3c2=O)cc(OC)c1OC	none
N#Cc1c(NC(=O)c2ccccc2Cl)n(Cc2ccccc2)c2nc3ccccc3nc12	TDP2 inh 81
C[C@H]1[C@@H](OC(=O)Nc2cc(Cl)ccc2Cl)CC[C@@]23CCCN2C(=O)CCC[C@@H]13	none (no result: HTRA1 inhibitor, TCR-CD3 inh, PAD4 FP inh)
NC1=CC(=O)c2cccc3cccc1c23	PAD4 FP inh 15 (no result: SIAE inh, HTRA1 inhibitor, mABHD4 FP, TDP2 inh, TCR-CD3 inh)
CC(C)(C)c1ccc(C2C(C#N)=C(N)Oc3n[nH]c(-c4cccnc4)c32)cc1 (centres undefined)	TDP2 inh 36
CC(=O)N1C[C@@H](CN2C(=O)CCC2=O)[C@@H]2C[C@H]1c1ccccc1N2C	none (no result: HTRA1 inhibitor, PAD4 FP inh)
COc1cc2c(cc1OC)C1=CC(=O)C(=O)N1C(C)(C)C2	none
CCN1C[C@@H]2[C@@H]3C(=O)N(C)C(=O)[C@@H]3[C@](Cc3ccccc3)(C1=O)N2C(=O)c1ccc(C)cc1	none (no result: PAD4 FP inh)
Cc1[nH]n(-c2ccccc2)c(=O)c1-c1ccccc1	SIAE inh 18
CC(C)CC1NC(=O)N(CC(=O)N2c3ccccc3NC(=O)C2(C)C)C1=O (centres undefined)	SIAE inh 20
COC/C=C/C1=CC2=CC(=O)C(C)(OC(=O)c3cnc4ccccc4n3)C(=O)C2=CN1CCc1ccccn1 (centres undefined)	PAD4 FP inh 34 (no result: SIAE inh, HTRA1 inhibitor, mABHD4 FP, TDP2 inh, TCR-CD3 inh)
Cn1c(=O)c2c(-c3ccccc3)n(-c3cccc(O)c3)cc2n(C)c1=O	none (no result: HTRA1 inhibitor, PAD4 FP inh)
O=C(Nc1ccn(CCCNCC2CCCO2)c(=O)n1)OCc1ccccc1 (centres undefined)	none (no result: PAD4 FP inh)
COc1cccc2cc(-c3ccnc(=S)[nH]3)oc12	PAD4 FP inh 45 (no result: SIAE inh, HTRA1 inhibitor, mABHD4 FP, TDP2 inh, TCR-CD3 inh)
Cc1cc(-c2csc(NCc3ccccc3)n2)c(C)n1C	HTRA1 inhibitor 37 (no result: SIAE inh, mABHD4 FP, TDP2 inh, TCR-CD3 inh, PAD4 FP inh)
CCC[C@H]1[C@@H](OC(=O)N2CCN(c3ccccc3)CC2)CC[C@@]23CCCN2C(=O)CCC[C@@H]13	none (no result: HTRA1 inhibitor, TCR-CD3 inh, PAD4 FP inh)
CCC(Sc1nnc(-c2ccco2)n1C)C(=O)Nc1nnc(C)s1 (centres undefined)	none
COC(=O)[C@H]1C[C@@]2(C)c3ccccc3N(S(=O)(=O)c3ccccc3)[C@H]2N1	none (no result: HTRA1 inhibitor, TCR-CD3 inh, PAD4 FP inh)
CC(C)CN1C=C2C(=O)C(C)(OC(=O)C3CCCC3)C(=O)C=C2C=C1c1ccsc1 (centres undefined)	none
CCCN(C(=O)CCc1cn(CCC)c2ccccc12)c1ccc(N(C)c2ccccn2)cc1	none (no result: HTRA1 inhibitor, PAD4 FP inh)
